Results taken from ChEMBL document CHEMBL4715736, “Identification of anticancer agents based on the thieno[2,3-b]pyridine and 1H-pyrazole molecular scaffolds” (2016).

What was measured:
Format in all cases: functional
A549 = test: Growth inhibition of human A549/ATCC cells incubated for 48 hrs by sulforhodamine B assay; conditions: for CC50: read-out: LC50 (the source's name)
Method in brief: (§1)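 NCI Developmental Therapeutics Program NCI60 panel. Compounds that were active in the 10 µM one-dose screen went on to dose–response testing. Growth at each concentration is expressed relative to untreated control (100%). GI50 (concentration giving 50% of maximal inhibition of proliferation) and TGI (concentration giving total growth inhibition) were derived from the curves.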

MCF7 [1] = test: Growth inhibition of human MCF7 cells incubated for 48 hrs by sulforhodamine B assay; conditions: for CC50: read-out: LC50 (the source's name)
Method in brief: (§2)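 NCI60 panel at the NCI Developmental Therapeutics Program. Only compounds active in the 10 µM screen went to dose-response testing. GI50, the concentration giving 50% of maximal inhibition of proliferation, and TGI, the concentration giving total growth inhibition, were derived from the dose-response curves.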

LOX IMVI [2] = test: Growth inhibition of human LOX IMVI cells assessed as cell growth at 0.01 uM incubated for 48 hrs by sulforhodamine B assay relative to control; conditions: read-out: Activity
M14 = test: Growth inhibition of human M14 cells assessed as cell growth at 1 uM incubated for 48 hrs by sulforhodamine B assay relative to control; conditions: read-out: Activity
UACC-257 = test: Growth inhibition of human UACC-257 cells assessed as cell growth at 0.01 uM incubated for 48 hrs by sulforhodamine B assay relative to control; conditions: read-out: Activity
CCRF-CEM = test: Growth inhibition of human CCRF-CEM cells incubated for 48 hrs by sulforhodamine B assay; method in brief: as §1
NCI-H322M = test: Growth inhibition of human NCI-H322M cells assessed as cell growth at 0.1 uM incubated for 48 hrs by sulforhodamine B assay relative to control; conditions: read-out: Activity
HCC 2998 = test: Growth inhibition of human HCC 2998 cells incubated for 48 hrs by sulforhodamine B assay; conditions: for CC50: read-out: LC50 (the source's name)
SK-MEL-5 = test: Growth inhibition of human SK-MEL-5 cells incubated for 48 hrs by sulforhodamine B assay
Method in brief: (§3)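 NCI DTP 60-line human tumour panel. Dose-response curves were run only for ligands active in the initial 10 µM screen. GI50 (concentration giving 50% of maximal inhibition of proliferation) and TGI (concentration giving total growth inhibition) were derived from these curves.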

SW-620 = test: Growth inhibition of human SW-620 cells assessed as cell growth at 0.01 uM incubated for 48 hrs by sulforhodamine B assay relative to control; conditions: read-out: Activity
SK-OV-3 = test: Growth inhibition of human SK-OV-3 cells assessed as cell growth at 0.01 uM incubated for 48 hrs by sulforhodamine B assay relative to control; conditions: read-out: Activity
ACHN = test: Growth inhibition of human ACHN cells assessed as cell growth at 1 uM incubated for 48 hrs by sulforhodamine B assay relative to control; conditions: read-out: Activity
HOP-62 = test: Growth inhibition of human HOP-62 cells incubated for 48 hrs by sulforhodamine B assay; method in brief: as §2
SNB-19 = test: Growth inhibition of human SNB-19 cells incubated for 48 hrs by sulforhodamine B assay; method in brief: as §3
MCF7 [3] = test: Growth inhibition of human MCF7 cells assessed as cell growth at 0.1 uM incubated for 48 hrs by sulforhodamine B assay relative to control; conditions: read-out: Activity
MDA-MB-468 = test: Growth inhibition of human MDA-MB-468 cells assessed as cell growth at 0.1 uM incubated for 48 hrs by sulforhodamine B assay relative to control; conditions: read-out: Activity
A498 = test: Growth inhibition of human A498 cells assessed as cell growth at 0.1 uM incubated for 48 hrs by sulforhodamine B assay relative to control; conditions: read-out: Activity; method in brief: as §1
SK-MEL-2 = test: Growth inhibition of human SK-MEL-2 cells assessed as cell growth at 0.1 uM incubated for 48 hrs by sulforhodamine B assay relative to control; conditions: read-out: Activity
SF-539 = test: Growth inhibition of human SF-539 cells assessed as cell growth at 0.01 uM incubated for 48 hrs by sulforhodamine B assay relative to control; conditions: read-out: Activity
Malme-3M = test: Growth inhibition of human Malme-3M cells incubated for 48 hrs by sulforhodamine B assay; method in brief: as §2
OVCAR-5 = test: Growth inhibition of human OVCAR-5 cells assessed as cell growth at 100 uM incubated for 48 hrs by sulforhodamine B assay relative to control; conditions: read-out: Activity
SNB-75 = test: Growth inhibition of human SNB-75 cells assessed as cell growth at 1 uM incubated for 48 hrs by sulforhodamine B assay relative to control; conditions: read-out: Activity
MCF7 [4] = test: Growth inhibition of human MCF7 cells assessed as cell growth at 0.01 uM incubated for 48 hrs by sulforhodamine B assay relative to control; conditions: read-out: Activity
LOX IMVI [5] = test: Growth inhibition of human LOX IMVI cells incubated for 48 hrs by sulforhodamine B assay; method in brief: as §2
MDA-MB-231 = test: Growth inhibition of human MDA-MB-231 cells assessed as cell growth at 0.1 uM incubated for 48 hrs by sulforhodamine B assay relative to control; conditions: read-out: Activity
IGROV-1 = test: Growth inhibition of human IGROV-1 cells incubated for 48 hrs by sulforhodamine B assay; method in brief: as §2
RPMI-8226 = test: Growth inhibition of human RPMI-8226 cells assessed as cell growth at 0.1 uM incubated for 48 hrs by sulforhodamine B assay relative to control; conditions: read-out: Activity
T47D = test: Growth inhibition of human T47D cells assessed as cell growth at 1 uM incubated for 48 hrs by sulforhodamine B assay relative to control; conditions: read-out: Activity
NCI-H226 = test: Growth inhibition of human NCI-H226 cells incubated for 48 hrs by sulforhodamine B assay; conditions: for CC50: read-out: LC50 (the source's name); method in brief: as §2
U-251 = test: Growth inhibition of human U-251 cells assessed as cell growth at 0.01 uM incubated for 48 hrs by sulforhodamine B assay relative to control; conditions: read-out: Activity
TK-10 = test: Growth inhibition of human TK-10 cells assessed as cell growth at 1 uM incubated for 48 hrs by sulforhodamine B assay relative to control; conditions: read-out: Activity
OVCAR-4 = test: Growth inhibition of human OVCAR-4 cells assessed as cell growth at 0.1 uM incubated for 48 hrs by sulforhodamine B assay relative to control; conditions: read-out: Activity
NCI/ADR-RES = test: Growth inhibition of human NCI/ADR-RES cells incubated for 48 hrs by sulforhodamine B assay; conditions: for CC50: read-out: LC50 (the source's name); method in brief: as §2
SF-295 = test: Growth inhibition of human SF-295 cells incubated for 48 hrs by sulforhodamine B assay; method in brief: as §3

SMILES: Cc1cc(C)c(NC(=O)c2sc3nc4c(cc3c2N)CN(Cc2ccccc2)CC4)c(C)c1
- GI50 (A549): 4.11 µM
- TGI (A549): > 100 µM
- CC50 (A549): > 100 µM
- GI50 (MCF7 [1]): 1.61 µM
- TGI (MCF7 [1]): 32.2 µM
- CC50 (MCF7 [1]): > 100 µM
- growth at 0.01 µM (LOX IMVI [2]): 99%
- growth at 1 µM (M14): 78%
- growth at 0.01 µM (UACC-257): 94%
- GI50 (CCRF-CEM): 3.16 µM
- LC50 (CCRF-CEM): > 100 µM
- TGI (CCRF-CEM): 59.7 µM
- growth at 0.1 µM (NCI-H322M): 97%
- GI50 (HCC 2998): 5.33 µM
- TGI (HCC 2998): 38.4 µM
- CC50 (HCC 2998): > 100 µM
- GI50 (SK-MEL-5): 1.47 µM
- LC50 (SK-MEL-5): > 100 µM
- TGI (SK-MEL-5): 11.5 µM
- growth at 0.01 µM (SW-620): 95%
- growth at 0.01 µM (SK-OV-3): 92%
- growth at 1 µM (ACHN): 89%
- GI50 (HOP-62): 7.73 µM
- LC50 (HOP-62): > 100 µM
- TGI (HOP-62): > 100 µM
- GI50 (SNB-19): 7.21 µM
- LC50 (SNB-19): > 100 µM
- TGI (SNB-19): > 100 µM
- growth at 0.1 µM (MCF7 [3]): 91%
- growth at 0.1 µM (MDA-MB-468): 78%
- growth at 0.1 µM (A498): 91%
- growth at 0.1 µM (SK-MEL-2): 113%
- growth at 0.01 µM (SF-539): 91%
- GI50 (Malme-3M): 3.44 µM
- LC50 (Malme-3M): > 100 µM
- TGI (Malme-3M): 42 µM
- growth at 100 µM (OVCAR-5): 14%
- growth at 1 µM (SNB-75): 79%
- growth at 0.01 µM (MCF7 [4]): 86%
- GI50 (LOX IMVI [5]): 5.01 µM
- LC50 (LOX IMVI [5]): 50.9 µM
- TGI (LOX IMVI [5]): 18.1 µM
- growth at 0.1 µM (MDA-MB-231): 101%
- GI50 (IGROV-1): 6.54 µM
- LC50 (IGROV-1): > 100 µM
- TGI (IGROV-1): > 100 µM
- growth at 0.1 µM (RPMI-8226): 100%
- growth at 1 µM (T47D): 77%
- GI50 (NCI-H226): 4.69 µM
- TGI (NCI-H226): > 100 µM
- CC50 (NCI-H226): > 100 µM
- growth at 0.01 µM (U-251): 99%
- growth at 1 µM (TK-10): 95%
- growth at 0.1 µM (OVCAR-4): 94%
- GI50 (NCI/ADR-RES): 1.64 µM
- TGI (NCI/ADR-RES): 6.24 µM
- CC50 (NCI/ADR-RES): > 100 µM
- GI50 (SF-295): 1.89 µM
- LC50 (concentration killing 50% of cells) (SF-295): > 100 µM
- TGI (SF-295): 64.7 µM

SMILES: CCc1ccccc1NC(=O)c1sc2nc3c(cc2c1N)C(=O)CCC3
- GI50 (A549): 0.595 µM
- TGI (A549): > 100 µM
- CC50 (A549): > 100 µM
- GI50 (MCF7 [1]): 0.312 µM
- TGI (MCF7 [1]): > 100 µM
- CC50 (MCF7 [1]): > 100 µM
- growth at 0.01 µM (LOX IMVI [2]): 97%
- growth at 1 µM (M14): 17%
- growth at 0.01 µM (UACC-257): 93%
- GI50 (CCRF-CEM): 0.328 µM
- LC50 (CCRF-CEM): > 100 µM
- TGI (CCRF-CEM): > 100 µM
- growth at 0.1 µM (NCI-H322M): 99%
- GI50 (HCC 2998): 1.43 µM
- TGI (HCC 2998): > 100 µM
- CC50 (HCC 2998): > 100 µM
- GI50 (SK-MEL-5): 0.282 µM
- LC50 (SK-MEL-5): > 100 µM
- TGI (SK-MEL-5): > 100 µM
- growth at 0.01 µM (SW-620): 96%
- growth at 0.01 µM (SK-OV-3): 104%
- growth at 1 µM (ACHN): 43%
- GI50 (HOP-62): 0.445 µM
- LC50 (HOP-62): > 100 µM
- TGI (HOP-62): ≥ 100 µM
- GI50 (SNB-19): 0.763 µM
- LC50 (SNB-19): > 100 µM
- TGI (SNB-19): > 100 µM
- growth at 0.1 µM (MCF7 [3]): 83%
- growth at 0.1 µM (MDA-MB-468): 75%
- growth at 0.1 µM (A498): 72%
- growth at 0.1 µM (SK-MEL-2): 104%
- growth at 0.01 µM (SF-539): 92%
- GI50 (Malme-3M): 26.2 µM
- LC50 (Malme-3M): > 100 µM
- TGI (Malme-3M): ≥ 100 µM
- growth at 100 µM (OVCAR-5): 7%
- growth at 1 µM (SNB-75): -8%
- growth at 0.01 µM (MCF7 [4]): 82%
- GI50 (LOX IMVI [5]): 0.645 µM
- LC50 (LOX IMVI [5]): > 100 µM
- TGI (LOX IMVI [5]): > 100 µM
- growth at 0.1 µM (MDA-MB-231): 90%
- GI50 (IGROV-1): 13.7 µM
- LC50 (IGROV-1): > 100 µM
- TGI (IGROV-1): > 100 µM
- growth at 0.1 µM (RPMI-8226): 96%
- growth at 1 µM (T47D): 20%
- GI50 (NCI-H226): 20.1 µM
- TGI (NCI-H226): > 100 µM
- CC50 (NCI-H226): > 100 µM
- growth at 0.01 µM (U-251): 96%
- growth at 1 µM (TK-10): 55%
- growth at 0.1 µM (OVCAR-4): 88%
- GI50 (NCI/ADR-RES): 0.367 µM
- TGI (NCI/ADR-RES): 39.2 µM
- CC50 (NCI/ADR-RES): > 100 µM
- GI50 (SF-295): 0.257 µM
- LC50 (concentration killing 50% of cells) (SF-295): > 100 µM
- TGI (SF-295): ≥ 100 µM
